Assay results reported in ChEMBL document CHEMBL1629621, “Evaluation of strategies for improving proteolytic resistance of antimicrobial peptides by using variants of EFK17, an internal segment of LL-37” (Antimicrob Agents Chemother, 2009).
Values after ≈ are worked out from the molar mass of the structure shown. Active and inactive are the calls of the source. The rule behind the calls is not given here. Where a SMILES comes first, the peptide text is derived from it.

Assays:
[1] = Toxicity in human erythrocytes at 60 uM by hemolysis assay in presence of serum; format: cell-based; details: erythrocyte
Staphylococcus aureus [2] = assay: Antimicrobial activity against Staphylococcus aureus FDA 486 after 21 hrs by broth microdilution method; format: functional; details: FDA 486, 21 h
Summary of the method: (§1)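 Microtiter broth dilution at 37°C for 21 h in DEAE-refined LB medium prepared in 10 mM Tris, pH 7.4. Bacteria were grown overnight in 3% trypticase soy broth, rinsed in Tris and used at about 10^6 CFU/ml. Final peptide was 0.6–80 µM in twofold steps. Growth was read visually as pellet and at OD540. MIC is >95% inhibition with no visible pellet. Two separate experiments.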

Staphylococcus aureus [3] = assay: Antimicrobial activity against Staphylococcus aureus 2844 after 21 hrs by broth microdilution method; format: functional; details: Staphylococcus aureus, 2844, 21 h; summary of the method: as §1
Staphylococcus aureus [4] = assay: Antimicrobial activity against Staphylococcus aureus 29213 after 21 hrs by broth microdilution method; format: functional; details: Staphylococcus aureus, 29213, 21 h; summary of the method: as §1
Pseudomonas aeruginosa [5] = assay: Antimicrobial activity against Pseudomonas aeruginosa ATCC 27853 after 21 hrs by broth microdilution method; format: functional; details: ATCC 27853, 21 h; summary of the method: as §1
Pseudomonas aeruginosa [6] = assay: Antimicrobial activity against Pseudomonas aeruginosa 15159 after 21 hrs by broth microdilution method; format: functional; details: Pseudomonas aeruginosa, 15159, 21 h; summary of the method: as §1
Lipid bilayer [7] = assay: Binding affinity to DOPC-cholesterol liposome at 10 to 1000 uM after 45 mins by ellipsometry
Summary of the method: (§2)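 Ellipsometry on DOPC-cholesterol bilayers deposited from DDM micelles onto silica. Peptide was added cumulatively in 10 mM Tris, pH 7.4, with 5 mM glucose at 37°C; […] adds 150 mM NaCl. Each step was followed 45 min to saturation. Adsorbed amount was calculated from refractive index and thickness, with dn/dc 0.154 cm3/g. Duplicates.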

Lipid bilayer [8] = assay: Binding affinity to DOPC-cholesterol liposome at 10 to 1000 uM after 45 mins by ellipsometry in presence of NaCl; summary of the method: as §2
[9] = Stability of the compound at 136 uM after 4 hrs in presence of human neutrophil elastase; format: ADME
Summary of the method: (§3)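 Peptide at 136 µM was incubated with protease (peptide:enzyme 300:1) for 4 h at 37°C in 10 mM Tris, pH 7.4. The reaction was stopped by boiling in Laemmli buffer, then run on Tris-Tricine 16.5% SDS-PAGE and Coomassie stained. Band densitometry gave the undegraded fraction, normalized to peptide incubated without enzyme. Two separate experiments.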

[10] = Stability of the compound at 136 uM after 4 hrs in presence of Pseudomonas aeruginosa elastase; format: ADME; summary of the method: as §3
[11] = Stability of the compound at 136 uM after 4 hrs in presence of aureolysin; format: ADME; summary of the method: as §3
[12] = Stability of the compound at 136 uM after 4 hrs in presence of […] V8 protease; format: ADME; summary of the method: as §3
Lipid bilayer [13] = assay: Induction of DOPC-cholesterol liposome leakage in cell-free system at 0.1 to 1 uM after 45 mins; format: functional
Summary of the method: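 Carboxyfluorescein-loaded (100 mM, self-quenching) DOPC-cholesterol 3:2 unilamellar liposomes, about 110 nm, at 10 µM lipid in Tris buffer at 37°C with stirring. Peptide was added at a single concentration per experiment, between 0.01 and 1 µM. After a 10 min baseline, fluorescence increase was followed for 45 min and the limiting leakage level taken.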

[14] = Toxicity in human erythrocytes at 6 to 60 uM by hemolysis assay; format: cell-based; details: erythrocyte
Summary of the method: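 EDTA-treated human erythrocytes were washed and used as a 5% suspension in PBS, pH 7.4. Cells were rotated end-over-end with peptide for 1 h at 37°C, then centrifuged. Hemoglobin was read at 540 nm relative to 2% Triton X-100, with spontaneous leakage as background. Triplicate.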

HaCaT [15] = assay: Cytotoxicity against human HaCaT assessed as LDH release at 6 to 60 uM; format: cell-based
Summary of the method: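 HaCaT keratinocytes were seeded at 3,000 cells/well and grown to confluence in serum-free keratinocyte medium with BPE-rEGF. They were exposed overnight to 6 or 60 µM peptide in that medium. LDH release was measured against a 1% Triton X-100 control, with spontaneous release as background. Triplicate.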

HaCaT [16] = assay: Cytotoxicity against human HaCaT assessed at 6 to 60 uM by MTT assay; format: cell-based
Summary of the method: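 HaCaT keratinocytes were seeded at 3,000 cells/well, grown to confluence in SFM-BPE-rEGF, and given 6 or 60 µM peptide overnight. MTT was then added for 1 h at 37°C and formazan dissolved in DMSO. Absorbance was read at 550 nm relative to untreated cells, with the 1% Triton X-100 signal as background. Triplicate.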

Q: For `CC[C@H](C)[C@H](NC(=O)[C@H](CCCNC(=N)N)NC(=O)[C@H](CCC(N)=O)NC(=O)[C@@H](NC(=O)[C@@H](NC(=O)[C@H](CCCNC(=N)N)NC(=O)[C@H](CCCCN)NC(=O)[C@H](Cc1ccccc1)NC(=O)[C@@H](N)CCC(=O)O)[C@@H](C)CC)C(C)C)C(=O)N[C@@H](CCCCN)C(=O)N[C@@H](CC(=O)O)C(=O)N[C@@H](Cc1ccccc1)C(=O)N[C@@H](CC(C)C)C(=O)N[C@@H](CCCNC(=N)N)C(=O)N[C@@H](CC(N)=O)C(=O)N[C@@H](CC(C)C)C(=O)N[C@H](C(=O)O)C(C)C`, which Activity [1] is on record?
A: Non-toxic

Q: What about the MIC (Staphylococcus aureus [2]) of the same compound?
A: 40 µM (≈ 87 µg/mL)

Q: What about the MIC (Staphylococcus aureus [3]) of the same compound?
A: 20 µM (≈ 43.5 µg/mL)

Q: What about the MIC (Staphylococcus aureus [4]) of the same compound?
A: 80 µM (≈ 174 µg/mL)

Q: What about the MIC (Pseudomonas aeruginosa [5]) of the same compound?
A: 80 µM (≈ 174 µg/mL)

Q: And the MIC (Pseudomonas aeruginosa [6])?
A: 80 µM (≈ 174 µg/mL)

Q: And the Activity (Lipid bilayer [7])?
A: Active

Q: What about the Activity (Lipid bilayer [8]) of the same compound?
A: inactive

Q: And the Stability [9]?
A: Unstable

Q: What about the Stability [10] of the same compound?
A: Unstable

Q: And the Stability [11]?
A: Unstable

Q: And the Stability [12]?
A: Stable

Q: What about the Activity (Lipid bilayer [13]) of the same compound?
A: Active

Q: For `CC(C)C[C@H](NC(=O)[C@H](Cc1c[nH]c2ccccc12)NC(=O)[C@H](CC(=O)O)NC(=O)[C@H](CCCCN)NC(=O)[C@H](Cc1c[nH]c2ccccc12)NC(=O)[C@H](CCCNC(=N)N)NC(=O)[C@H](CCC(N)=O)NC(=O)[C@@H](NC(=O)[C@H](Cc1c[nH]c2ccccc12)NC(=O)[C@H](CCCNC(=N)N)NC(=O)[C@H](CCCCN)NC(=O)[C@H](Cc1c[nH]c2ccccc12)NC(=O)[C@@H](N)CCC(=O)O)C(C)C)C(=O)N[C@@H](CCCNC(=N)N)C(=O)N[C@@H](CC(N)=O)C(=O)N[C@@H](CC(C)C)C(=O)N[C@H](C(=O)O)C(C)C` (H-EWKRWVQRWKDWLRNLV-OH), which Activity [14] is on record?
A: Toxic

Q: What about the MIC (Staphylococcus aureus [2]) of the same compound?
A: 5 µM (≈ 12 µg/mL)

Q: And the MIC (Staphylococcus aureus [3])?
A: 5 µM (≈ 12 µg/mL)

Q: And the MIC (Staphylococcus aureus [4])?
A: 10 µM (≈ 24 µg/mL)

Q: And the MIC (Pseudomonas aeruginosa [5])?
A: 10 µM (≈ 24 µg/mL)

Q: And the MIC (Pseudomonas aeruginosa [6])?
A: 20 µM (≈ 48 µg/mL)

Q: What about the Activity (HaCaT [15]) of the same compound?
A: Toxic

Q: And the Activity (HaCaT [16])?
A: Toxic

Q: And the Activity (Lipid bilayer [7])?
A: Active

Q: And the Activity (Lipid bilayer [8])?
A: inactive

Q: And the Stability [9]?
A: Stable

Q: What about the Stability [10] of the same compound?
A: Unstable

Q: And the Stability [11]?
A: Stable

Q: What about the Stability [12] of the same compound?
A: Stable

Q: What about the Activity (Lipid bilayer [13]) of the same compound?
A: Active
